# Bioassay records (PubChem)
# CHOP UPR activ: apoptotic UPR (CHOP) activation | AID 449763 | CHO-CHOP luciferase reporter, luminescence; percent of tunicamycin response over DMSO baseline | activation, % at 10 µM | actives 0.34% (n = 330,000);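 active means at 10 µM dose, activation of 40% or more, normalized to positive control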;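 further: 100% = tunicamycin at 10 µg/mL and 0% = DMSO alone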
#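 Evaluation: % reporter activation, DMSO baseline versus tunicamycin full activation; System: CHO-CHOP luciferase reporter cell line; Input: 500 cells/well; Incubation: 6 h compound treatment, 37 °C; Measured by: Steady-Glo luciferase luminescence; Dosing: one dose, 10 µM in 0.5% DMSO; Buffer or medium: F12 medium, 10% FBS; Benchmarks: positive tunicamycin 10 µg/mL, negative DMSO alone.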
# L major viab: Leishmania major promastigote growth inhibition; actives 9% (n = 200,000); inhibition, % at 10 µM; Leishmania major promastigotes, resazurin fluorescence viability; in the data active means inhibition above about 50%;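 further: promastigotes grown with compound for 44 hours at 28 °C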
# Dynein transport: blocks dynein driven cargo transport along microtubules; 3617.4 mouse cells, GR-EGFP nuclear translocation imaging; test concentration mostly 20 µM; stimulated with dexamethasone, 1 µM; stronger effect = lower value; z-score, hits read low; actives 0.47% (n = 220,000);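 active means plate z-score of nuclear minus cytoplasmic receptor signal below a set negative limit, without overly bright fluorescence or cell loss, cut at about -3.5 in these data, passing the limit was not always enough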;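 further: z-score of nuclear minus cytoplasmic ring GR-EGFP intensity difference per well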
#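 medium = tetracycline-free induction medium containing charcoal-stripped FBS | also added = 1.0 µM final dexamethasone stimulus | schedule = 48 h induction, 1 h compound, 30 min dex at 37 °C | technique = fixed, Hoechst-stained cells imaged at 10x for EGFP | measure = GR-EGFP nuclear translocation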
# CHOP inh: inhibitors of CHOP induction in ER stress response | CHO-K1 CHOP-promoter luciferase, tunicamycin-induced, 15-18 h | inhibition, % at 10 µM | actives 3.8% (n = 220,000);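 active means compounds that reduced the stress-induced luciferase reporter signal by more than about 70% of percent inhibition, limit read from the data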;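 further: 0% = tunicamycin plus vehicle and 100% = wells without tunicamycin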
# T cruzi inh: T. cruzi replication inhibition. T. cruzi beta-gal in NIH3T3, luminescence, 90 h. inhibition, % (concentration not given with the values). actives 1.4% (n = 300,000);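 active means mean inhibition across valid replicates above about 55%, limit read from the data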;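 further: signal also drops with host cell toxicity which is not excluded here; 0% = plate median of DMSO wells and 100% = zero luminescence signal; higher percent means less beta-gal luminescence so fewer parasites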
#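 Material: NIH/3T3 host cells with β-galactosidase reporter T. cruzi; Input: 5,000 host fibroblasts per well; Medium: DMEM, 2% fetal bovine serum; Compound: 50 nL DMSO compound solution per well; Schedule: 3 h host attachment, then at least 90 h co-culture; Detection: luminescent β-galactosidase signal after 60 min lysis.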
# XBP1 UPR activ: adaptive UPR (XBP1) activation; CHO-XBP1 luciferase reporter, IRE1-XBP1 UPR activation, luminescence; percent of tunicamycin response, DMSO as zero; activation, % at 20 µM; actives 0.33% (n = 330,000);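 active means versus positive control, 20 µM dose yields 30% or more activation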;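 further: 100% = tunicamycin at 10 µg/mL and 0% = DMSO only wells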
#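 Material: CHO-XBP1 cells stably carrying IRE1-XBP1-driven luciferase reporter / Amount: 1000 cells per well / Compound: 20 µM, 1% DMSO / Times: 6 h treatment, 37 °C / Detection: luciferase luminescence / Measure: % activation of reporter signal versus tunicamycin and DMSO controls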
# * = called active by the depositor; x = not tested or not shown. This excerpt belongs to a sample that is enriched for hits.
SMILES,CHOP UPR activ,L major viab,Dynein transport,CHOP inh,T cruzi inh,XBP1 UPR activ
CCOC(=O)C1=C(C)Nc2ncnn2C1c1cccnc1 (stereo not drawn),0,2,-0.62,11,-6,-2
CCCCOc1ccc(S(=O)(=O)N2CCCCCC2)cc1,0,7,0.19,91*,6,-1
O=c1[nH]c(/C=C/c2cccc3ccccc23)nc2ccccc12,3,3,0.88,-26,-20,0
CC1CN(CC(O)COCc2ccc3c(c2)OCO3)CC(C)O1 (stereo not drawn),-2,69*,-1,-2,4,-1
CCc1cc(=O)oc2cc(OC(C)=O)cc(OC(C)=O)c12,1,56*,-0.43,5,-9,1
Cc1ccc(-c2csc(=Nc3cccnc3)n2CCCn2ccnc2)cc1C,-2,95*,0.25,62,64*,1
COc1ccc(N=C2SC(C(=O)Nc3ccc(OC)cc3)CC(=O)N2CCN2CCOCC2)cc1 (stereo not drawn),-2,58*,-0.78,7,9,-1
CCOc1ccc(NC(=O)Cn2nnc(-c3ccccc3NC(=O)CC)n2)cc1,0,32,0.084,-6,1,0
CCCCCCCCCC(=O)N[C@@H]1c2cc(OC)c(OC)cc2C[C@H]1OCc1ccccc1,1,x,x,x,x,1
Cc1cc(C)c(NC(N)=S)c(C)c1,1,x,0.37,5,-18,2
CCN(C(=O)COC(=O)C1CCN(S(=O)(=O)c2c(Cl)cccc2Cl)CC1)C1CCCCC1,2,x,x,x,17,-6
Cc1sc2c(c1C)c(=O)n(-c1ccc(F)cc1)c(=O)n2CC(=O)NCc1ccco1,x,-4,0.29,31,x,x
Cc1nc(NC(=O)c2csc3ccccc23)sc1C,1,60*,1.4,37,27,3
Cc1ccc(C(=O)N2CCc3ccccc32)cc1[N+](=O)[O-],4,x,x,x,5,-4
COc1ccc(-n2ncc3c2CC(C)(C)CC3NC(=O)c2ocnc2C)cc1 (stereo not drawn),-2,x,x,x,6,-7
COc1cc2cc3c(N)c(C(=O)NCc4ccco4)sc3nc2cc1OC,2,81*,-0.53,-4,16,3
CC(=O)Nc1ccccc1Nc1cc(C#N)c(C#N)cc1[N+](=O)[O-],0,97*,-0.24,x,13,1
CCOc1ccc(N2CC(C(=O)Nc3nnc(Cc4ccccc4)s3)CC2=O)cc1 (stereo not drawn),2,x,x,x,-10,-1
CCCCc1ccc(NC2=NCC(=O)N2CCc2ccccc2)cc1,-3,-4,-0.93,95*,5,-3
CN(C)c1ccc(C(=O)Nc2ccc(S(=O)(=O)Nc3nccs3)cc2)cc1,0,x,x,x,-2,-4
CCOc1ccc(C(=O)Nc2sc3c(c2C(=O)OC)CC(C)(C)NC3(C)C)cc1,1,94*,-0.62,-11,36,2
CCC(=O)Nc1cccc(-c2cc3ccccc3oc2=O)c1,4,-2,-0.45,48,-6,-1
O=C(Nc1cccnc1)c1ccc(Oc2ccccc2)cc1,4,90*,-1.1,4,-6,5
COc1ccc(N2CCN(C(=O)CSc3ccccc3N)CC2)cc1,-1,63*,0.19,7,8,1
COc1ccc(-c2nc(N)ncc2Oc2ccccc2Br)c(O)c1,-1,33,0.88,88*,13,0
